Measured values from ChEMBL document CHEMBL3120102, “Structure-based design, synthesis and biological evaluation of novel anthra[1,2-d]imidazole-6,11-dione homologues as potential antitumor agents” (2013).

Assays:
Assay type in all cases: functional
MDA-MB-231 = assay: Cytotoxicity against human MDA-MB-231 cells assessed as growth inhibition after 48 hrs by SRB assay
Summary of the method: (§1)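 NCI 60-cell-line screen, five-dose stage: each cell line exposed for 48 h to five concentrations spanning five log steps; cellular protein measured by sulforhodamine B colorimetry. A time-zero cell control and plates without drug are used to derive GI50, TGI and LC50 from log-concentration dose-response curves.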

SR = assay: Cytotoxicity against human SR cells assessed as growth inhibition after 48 hrs by SRB assay
Summary of the method: (§2)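 NCI 60-cell-line screen, two stages. Five-dose testing at […]. Cellular protein measured by sulforhodamine B colorimetry after 48 h drug exposure. A time-zero control and drug-free plates are used to derive GI50, TGI and LC50 from dose-response curves plotted as log10 concentration per cell line.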

M14 = assay: Cytotoxicity against human M14 cells assessed as growth inhibition after 48 hrs by SRB assay
Summary of the method: (§3)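 NCI 60-cell-line five-dose screen at […]. Drug exposure was 48 h, followed by sulforhodamine B protein staining. GI50, TGI and LC50 were calculated against a time-zero control and untreated plates, with dose–response curves plotted from log10 concentration.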

CCRF-CEM = assay: Cytotoxicity against human CCRF-CEM cells assessed as growth inhibition after 48 hrs by SRB assay; summary of the method: as §3
HT-29 = assay: Cytotoxicity against human HT-29 cells assessed as cell growth at 10 uM after 48 hrs by SRB assay; settings: HT-29, 48 h, read-out: Activity
NCI-H23 = assay: Cytotoxicity against human NCI-H23 cells assessed as growth inhibition after 48 hrs by SRB assay; summary of the method: as §1
NCI-H226 = assay: Cytotoxicity against human NCI-H226 cells assessed as growth inhibition after 48 hrs by SRB assay; summary of the method: as §1
A498 = assay: Cytotoxicity against human A498 cells assessed as growth inhibition after 48 hrs by SRB assay; summary of the method: as §3
UACC-62 = assay: Cytotoxicity against human UACC62 cells assessed as growth inhibition after 48 hrs by SRB assay; summary of the method: as §2
HCT-15 = assay: Cytotoxicity against human HCT15 cells assessed as growth inhibition after 48 hrs by SRB assay; summary of the method: as §3
PC-3 = assay: Cytotoxicity against human PC3 cells assessed as growth inhibition after 48 hrs by SRB assay; summary of the method: as §1
MDA-MB-468 = assay: Cytotoxicity against human MDA-MB-468 cells assessed as cell growth at 10 uM after 48 hrs by SRB assay; settings: MDA-MB-468, 48 h, read-out: Activity
Summary of the method: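 First stage of the NCI 60 human tumour cell line screen: a single dose is tested against every line. Cell growth is read as cellular protein by sulforhodamine B colorimetry after 48 h of drug exposure, with reference to a time-zero control and to untreated plates.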

OVCAR-5 = assay: (§4) Cytotoxicity against human OVCAR5 cells assessed as growth inhibition after 48 hrs by SRB assay; summary of the method: as §1
[1] = as §4; settings: OVCAR-5, 48 h; summary of the method: as §1
RXF 393 = assay: Cytotoxicity against human RXF393 cells assessed as growth inhibition after 48 hrs by SRB assay; summary of the method: as §1
NCI-H460 = assay: Cytotoxicity against human NCI-H460 cells assessed as growth inhibition after 48 hrs by SRB assay; summary of the method: as §1
OVCAR-3 = assay: Cytotoxicity against human OVCAR3 cells assessed as growth inhibition after 48 hrs by SRB assay; summary of the method: as §1
NCI-H322M = assay: Cytotoxicity against human NCI-H322M cells assessed as growth inhibition after 48 hrs by SRB assay; summary of the method: as §1
HCT-116 = assay: Cytotoxicity against human HCT116 cells assessed as growth inhibition after 48 hrs by SRB assay; summary of the method: as §3
SF-295 = assay: Cytotoxicity against human SF295 cells assessed as growth inhibition after 48 hrs by SRB assay; summary of the method: as §1
MDA-MB-435 = assay: Cytotoxicity against human MDA-MB-435 cells assessed as growth inhibition after 48 hrs by SRB assay; summary of the method: as §1
SK-OV-3 = assay: Cytotoxicity against human SKOV3 cells assessed as growth inhibition after 48 hrs by SRB assay; summary of the method: as §1
HL-60(TB) = assay: Cytotoxicity against human HL-60(TB) cells assessed as growth inhibition after 48 hrs by SRB assay
Summary of the method: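 NCI 60-cell panel five-concentration stage (0.01, 0.1, 1, 10, 100) in HL-60(TB). Cellular protein was measured by sulforhodamine B colorimetry after 48 h of exposure. A time-zero cell control and untreated plates allowed calculation of GI50, TGI and LC50. These were read from log10 concentration dose-response curves.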

BT-549 = assay: Cytotoxicity against human BT549 cells assessed as growth inhibition after 48 hrs by SRB assay; summary of the method: as §3
SK-MEL-28 = assay: Cytotoxicity against human SK-MEL-28 cells assessed as growth inhibition after 48 hrs by SRB assay; summary of the method: as §1
Malme-3M = assay: Cytotoxicity against human MALME-3M cells assessed as growth inhibition after 48 hrs by SRB assay; summary of the method: as §3

In the case of `CCSc1nc2ccc3c(c2[nH]1)C(=O)c1ccccc1C3=O`, the “growth inhibition (GI)” value (MDA-MB-231) is reported as “Dose-dependent effect”, the GI50 (MDA-MB-231; MDA-MB-231, 48 h) is reported as 20.7 µM and the LC50 (MDA-MB-231; MDA-MB-231, 48 h) is reported as > 100 µM. The TGI (MDA-MB-231; MDA-MB-231, 48 h) was > 100 µM, the GI50 (SR) was 2.36 µM and the LC50 (50% lethal concentration) (SR) was > 100 µM. For the same compound, the TGI (SR) was > 100 µM, the “growth inhibition (GI)” value (SR) was “Dose-dependent effect” and the “growth inhibition (GI)” value (M14) was “Dose-dependent effect”. For the same compound, the GI50 (M14; M14, 48 h) was 5.62 µM, the LC50 (M14; M14, 48 h) was > 100 µM and the TGI (M14; M14, 48 h) was > 100 µM. For the same compound, the GI50 (CCRF-CEM) was 3.66 µM, the LC50 (CCRF-CEM) was > 100 µM and the TGI (CCRF-CEM) was > 100 µM. The “growth inhibition (GI)” value (CCRF-CEM) was “Dose-dependent effect”, the growth at 10 µM (HT-29) was 75.2% and the “growth inhibition (GI)” value (NCI-H23) was “Dose-dependent effect”. For the same compound, the GI50 (NCI-H23; NCI-H23, 48 h) was 8.6 µM, the LC50 (NCI-H23; NCI-H23, 48 h) was > 100 µM and the TGI (NCI-H23; NCI-H23, 48 h) was > 100 µM. The “growth inhibition (GI)” value (NCI-H226) was “Dose-dependent effect”, the GI50 (NCI-H226; NCI-H226, 48 h) was 14.2 µM and the LC50 (NCI-H226; NCI-H226, 48 h) was > 100 µM. For the same compound, the TGI (NCI-H226; NCI-H226, 48 h) was > 100 µM, the “growth inhibition (GI)” value (A498) was “Dose-dependent effect” and the GI50 (A498; A498, 48 h) was 4.7 µM. The TGI (A498; A498, 48 h) was > 100 µM, the CC50 (A498; A498, 48 h, read-out: LC50 (the source's name)) was > 100 µM and the “growth inhibition (GI)” value (UACC-62) was “Dose-dependent effect”. For the same compound, the GI50 (UACC-62; UACC-62, 48 h) was 7.73 µM, the LC50 (UACC-62; UACC-62, 48 h) was > 100 µM and the TGI (UACC-62; UACC-62, 48 h) was > 100 µM. For the same compound, the “growth inhibition (GI)” value (HCT-15) was “Dose-dependent effect”, the GI50 (HCT-15; HCT-15, 48 h) was 3.52 µM and the LC50 (concentration killing 50% of cells) (HCT-15; HCT-15, 48 h) was > 100 µM. The TGI (HCT-15; HCT-15, 48 h) was > 100 µM, the “growth inhibition (GI)” value (PC-3) was “Dose-dependent effect” and the GI50 (PC-3; PC-3, 48 h) was 65 µM. The LC50 (PC-3; PC-3, 48 h) was > 100 µM, the TGI (PC-3; PC-3, 48 h) was > 100 µM and the growth at 10 µM (MDA-MB-468) was 35.4%. The “growth inhibition (GI)” value (OVCAR-5) was “Dose-dependent effect”, the GI50 [1] was 6.25 µM and the LC50 [1] was > 100 µM. For the same compound, the TGI [1] was > 100 µM, the “growth inhibition (GI)” value (RXF 393) was “Dose-dependent effect” and the GI50 (RXF 393; RXF 393, 48 h) was 5.17 µM. For the same compound, the TGI (RXF 393; RXF 393, 48 h) was > 100 µM, the CC50 (RXF 393; RXF 393, 48 h, read-out: LC50 (the source's name)) was > 100 µM and the “growth inhibition (GI)” value (NCI-H460) was “Dose-dependent effect”. For the same compound, the GI50 (NCI-H460; NCI-H460, 48 h) was 5.49 µM, the LC50 (NCI-H460; NCI-H460, 48 h) was > 100 µM and the TGI (NCI-H460; NCI-H460, 48 h) was > 100 µM. The “growth inhibition (GI)” value (OVCAR-3) was “Dose-dependent effect”, the GI50 (OVCAR-3; OVCAR-3, 48 h) was 10.2 µM and the LC50 (50% lethal concentration) (OVCAR-3; OVCAR-3, 48 h) was > 100 µM. The TGI (OVCAR-3; OVCAR-3, 48 h) was > 100 µM, the GI50 (NCI-H322M) was 3.24 µM and the LC50 (concentration killing 50% of cells relative to time zero) (NCI-H322M) was > 100 µM. The TGI (NCI-H322M) was > 100 µM, the “growth inhibition (GI)” value (NCI-H322M) was “Dose-dependent effect” and the “growth inhibition (GI)” value (HCT-116) was “Dose-dependent effect”. The GI50 (HCT-116; HCT-116, 48 h) was 5.59 µM, the LC50 (HCT-116; HCT-116, 48 h) was > 100 µM and the TGI (HCT-116; HCT-116, 48 h) was > 100 µM. For the same compound, the “growth inhibition (GI)” value (SF-295) was “Dose-dependent effect”, the GI50 (SF-295; SF-295, 48 h) was 4.17 µM and the LC50 (SF-295; SF-295, 48 h) was > 100 µM. For the same compound, the TGI (SF-295; SF-295, 48 h) was 47.4 µM, the “growth inhibition (GI)” value (MDA-MB-435) was “Dose-dependent effect” and the GI50 (MDA-MB-435; MDA-MB-435, 48 h) was 76.5 µM. The LC50 (MDA-MB-435; MDA-MB-435, 48 h) was > 100 µM, the TGI (MDA-MB-435; MDA-MB-435, 48 h) was > 100 µM and the “growth inhibition (GI)” value (SK-OV-3) was “Dose-dependent effect”. For the same compound, the GI50 (SK-OV-3; SK-OV-3, 48 h) was 3.8 µM, the LC50 (concentration killing 50% of cells present at time zero) (SK-OV-3; SK-OV-3, 48 h) was > 100 µM and the TGI (SK-OV-3; SK-OV-3, 48 h) was > 100 µM. The “growth inhibition (GI)” value (HL-60(TB)) was “Dose-dependent effect”, the GI50 (HL-60(TB); HL-60, 48 h) was 5.26 µM and the LC50 (HL-60(TB); HL-60, 48 h) was > 100 µM. For the same compound, the TGI (HL-60(TB); HL-60, 48 h) was > 100 µM, the “growth inhibition (GI)” value (BT-549) was “Dose-dependent effect” and the GI50 (BT-549; BT-549, 48 h) was 9.34 µM. For the same compound, the LC50 (concentration killing 50% of cells) (BT-549; BT-549, 48 h) was > 100 µM, the TGI (BT-549; BT-549, 48 h) was > 100 µM and the “growth inhibition (GI)” value (SK-MEL-28) was “Dose-dependent effect”. The GI50 (SK-MEL-28; SK-MEL-28, 48 h) was 43.6 µM, the LC50 (SK-MEL-28; SK-MEL-28, 48 h) was > 100 µM and the TGI (SK-MEL-28; SK-MEL-28, 48 h) was > 100 µM. The GI50 (Malme-3M) was 3.58 µM, the TGI (Malme-3M) was 94 µM and the “growth inhibition (GI)” value (Malme-3M) was “Dose-dependent effect”. The CC50 (Malme-3M; read-out: LC50 (the source's name)) was > 100 µM.

Compound `O=C1c2ccccc2C(=O)c2c1ccc1[nH]c(=S)[nH]c21` has a growth at 10 µM (HT-29) of 104% and a growth at 10 µM (MDA-MB-468) of 87.7%.
